Results: ChEMBL document CHEMBL1142708, “Synthesis, characterization, and comparative in vitro cytotoxicity studies of platinum(II), palladium(II), and gold(III) methylsarcosinedithiocarbamate complexes” (J Med Chem, 2005)

What was measured:
[1] = system: HL-60; assay: Concentration of the compound required to inhibit cell growth by 50% towards human HL60 tumor cell lines by the trypan blue dye exclusion test after 72 h; type: functional, cell-based
Summary of the method: (§1)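 Cells were seeded in IMDM with 10% heat-inactivated FCS, penicillin/streptomycin and L-glutamine at 37 °C under 5% CO2, at 5.0 × 10^4 cells·mL-1 for HeLa and 2.0 × 10^5 cells·mL-1 for HL60. Compounds were taken from DMSO stocks into IMDM (final DMSO 0.1%). After 72 h, cells were stained for 2 min with 0.25% trypan blue plus 5% FCS, and viable cells were counted by phase-contrast microscopy. IC50 was taken as 50% growth inhibition versus control.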

[2] = system: HeLa; assay: Concentration of the compound required to inhibit cell growth by 50% towards human HeLa tumor cell lines by the trypan blue dye exclusion test after 72 h; type: functional, cell-based; summary of the method: as §1

Substance | IC50 [1] [µM] | IC50 [2] [µM]
CISPLATIN | 1.7 | 1.2
[Au(MSDT)Br2] | 0.8 | 1.8
[Au(MSDT)Cl2] | 0.9 | 1.7
[Pd(MSDT)Br]n | 3.7 | 5
[Pd(MSDT)Cl]n | 3.8 | 6
[Pd(MSDTM)Br2] | > 15 | > 15
[Pt(MSDT)Br]n | > 15 | > 15
[Pt(MSDT)Cl]n | > 15 | > 15
[Pt(MSDTM)Br2] | > 15 | > 15
